From ChEMBL document CHEMBL1148947, “Prenylated benzophenones and xanthones from Hypericum scabrum” (J Nat Prod, 2004)
In brackets after ≈: the same amount, converted by molar mass. Activity calls are given as the source filed them. The calls are words filed in the database; no cut-off is given here.

Experiments:
A549 [1] = test: Cytotoxicity against human A549 cells after 3 days by SRB assay; format: functional, cell-based; conditions: A549, 72 h
Procedure, shortened: (§1)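 Cells kept in RPMI-1640 with 25 mM HEPES, 0.25% sodium bicarbonate, 10% FBS and 100 µg/mL kanamycin. Freshly trypsinized cells seeded at 1500-7500 per well with compound diluted from DMSO stock. After 3 days, attached cells fixed with cold 50% TCA, stained with 0.4% SRB, and bound dye solubilized. Absorbance read at 562 nm. IC50 = 50% reduction relative to untreated cells. Below 50% inhibition at 20 mcg/mL, percent inhibition reported.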

MCF7 [2] = test: Cytotoxicity against human MCF7 cells after 3 days by SRB assay; format: functional, cell-based; conditions: MCF7, 72 h; procedure, shortened: as §1
A549 [3] = test: Cytotoxicity against human A549 cells at 20 mcg/mL after 3 days by SRB assay; format: functional; conditions: for inhibition at 20 µg/mL: A549, 72 h; procedure, shortened: as §1
MCF7 [4] = test: Cytotoxicity against human MCF7 cells at 20 mcg/mL after 3 days by SRB assay; format: functional; conditions: for inhibition at 20 µg/mL: MCF7, 72 h; procedure, shortened: as §1

CC1(C)CCc2c(c(O)cc3oc4cc(O)cc(O)c4c(=O)c23)O1 [HYPERXANTHONE E]
IC50 (A549 [1]): 18.5 µg/mL (≈ 56.3 µM)
IC50 (MCF7 [2]): 19.3 µg/mL (≈ 58.8 µM)

C[C@H]1O[C@@H](Oc2c(-c3cc(O)c(O)c(O)c3)oc3cc(O)cc(O)c3c2=O)[C@@H](O)[C@@H](O)[C@@H]1O [MYRICITRIN]
IC50 (A549 [1]): > 20 µg/mL
IC50 (MCF7 [2]): 11.2 µg/mL (≈ 24.1 µM)
inhibition at 20 µg/mL (A549 [3]): 13%

CC(C)(O)C1Cc2c(c(O)cc3oc4cc(O)cc(O)c4c(=O)c23)O1 (centres undefined) [HYPERXANTHONE A]
IC50 (A549 [1]): > 20 µg/mL
IC50 (MCF7 [2]): > 20 µg/mL
inhibition at 20 µg/mL (A549 [3]): 26%
inhibition at 20 µg/mL (MCF7 [4]): 27%

O=c1c(O[C@@H]2OC[C@@H](O)[C@@H](O)[C@@H]2O)c(-c2ccc(O)c(O)c2)oc2cc(O)cc(O)c12
IC50 (A549 [1]): > 20 µg/mL
IC50 (MCF7 [2]): > 20 µg/mL
inhibition at 20 µg/mL (A549 [3]): 11%
inhibition at 20 µg/mL (MCF7 [4]): 17%

O=c1c(O[C@@H]2O[C@H](CO)[C@H](O)[C@H](O)[C@H]2O)c(-c2ccc(O)c(O)c2)oc2cc(O)cc(O)c12
Activity (A549 [3]): inactive
Activity (MCF7 [4]): inactive

COc1ccc(O)c2c(=O)c3cc(O)ccc3oc12
IC50 (A549 [1]): 8.5 µg/mL (≈ 32.9 µM)
IC50 (MCF7 [2]): 15.2 µg/mL (≈ 58.9 µM)

CC(C)=CC[C@@]12C[C@H]3[C@@H](C=C(C)C)[C@@](C(=O)c4ccccc4)(C1=O)C(=O)[C@@](CC=C(C)C)(C2=O)C3(C)C [HYPERIBONE K]
IC50 (A549 [1]): 13.7 µg/mL (≈ 27.4 µM)
IC50 (MCF7 [2]): 10 µg/mL (≈ 20 µM)

CC1(C)C=Cc2c(c(O)cc3oc4cc(O)cc(O)c4c(=O)c23)O1 [TOXYLOXANTHONE B]
IC50 (A549 [1]): > 20 µg/mL
IC50 (MCF7 [2]): > 20 µg/mL
inhibition at 20 µg/mL (A549 [3]): 28%
inhibition at 20 µg/mL (MCF7 [4]): 17%

C[C@@H]1O[C@@H](Oc2c(-c3ccc(O)c(O)c3)oc3cc(O)cc(O)c3c2=O)[C@H](O)[C@H](O)[C@H]1O [QUERCITRIN]
IC50 (A549 [1]): > 20 µg/mL
IC50 (MCF7 [2]): > 20 µg/mL
inhibition at 20 µg/mL (A549 [3]): 12%
inhibition at 20 µg/mL (MCF7 [4]): 18%

O=c1c(O)c(-c2cc(O)c(O)c(O)c2)oc2cc(O)cc(O)c12 [MYRICETIN]
IC50 (A549 [1]): 14.8 µg/mL (≈ 46.5 µM)
IC50 (MCF7 [2]): 4.7 µg/mL (≈ 14.8 µM)

O=c1c2ccc(O)c(O)c2oc2cc(O)cc(O)c12
IC50 (A549 [1]): 10 µg/mL (≈ 38.4 µM)
IC50 (MCF7 [2]): 9.3 µg/mL (≈ 35.7 µM)

O=c1c(-c2c(O)cc(O)c3c(=O)cc(-c4ccc(O)cc4)oc23)c(-c2ccc(O)cc2)oc2cc(O)cc(O)c12
IC50 (A549 [1]): > 20 µg/mL
IC50 (MCF7 [2]): > 20 µg/mL
inhibition at 20 µg/mL (A549 [3]): 27%
inhibition at 20 µg/mL (MCF7 [4]): 26%

C=C(C)C(O)Cc1c(O)c(O)cc2oc3cc(O)cc(O)c3c(=O)c12 (centres undefined) [HYPERXANTHONE C]
IC50 (A549 [1]): 9.3 µg/mL (≈ 27 µM)
IC50 (MCF7 [2]): 11.2 µg/mL (≈ 32.5 µM)

CC(C)=CC[C@H]1C[C@]2(CC=C(C)C)C(=O)C(C(=O)c3ccccc3)=C(O)[C@](CC=C(C)C)(C2=O)C1(C)C
IC50 (A549 [1]): 13.7 µg/mL (≈ 27.3 µM)
IC50 (MCF7 [2]): 10 µg/mL (≈ 19.9 µM)

C=C(C)C(O)Cc1c(O)ccc2oc3cc(O)cc(O)c3c(=O)c12 (centres undefined) [HYPERXANTHONE D]
IC50 (A549 [1]): > 20 µg/mL
IC50 (MCF7 [2]): > 20 µg/mL
inhibition at 20 µg/mL (A549 [3]): 43%
inhibition at 20 µg/mL (MCF7 [4]): 34%

O=c1cc(-c2ccc(O)c(O)c2)oc2cc(O)cc(O)c12 [LUTEOLIN]
IC50 (A549 [1]): 12.9 µg/mL (≈ 45.1 µM)
IC50 (MCF7 [2]): 14.3 µg/mL (≈ 50 µM)

O=c1c(O)c(-c2ccc(O)c(O)c2)oc2cc(O)cc(O)c12 [QUERCETIN]
IC50 (A549 [1]): > 20 µg/mL
IC50 (MCF7 [2]): 19.5 µg/mL (≈ 64.5 µM)
inhibition at 20 µg/mL (A549 [3]): 21%

O=c1c2cc(O)ccc2oc2cccc(O)c12
IC50 (A549 [1]): 14.5 µg/mL (≈ 63.5 µM)
IC50 (MCF7 [2]): 19.5 µg/mL (≈ 85.5 µM)

CC(C)=CCc1c(O)c(O)cc2oc3cc(O)cc(O)c3c(=O)c12
IC50 (A549 [1]): 18.5 µg/mL (≈ 56.3 µM)
IC50 (MCF7 [2]): 18.4 µg/mL (≈ 56 µM)

CC(C)=CCC[C@]1(C)[C@@H](CC=C(C)C)C[C@]2(C)C(=O)[C@@]3(CC=C(C)C)O[C@]2(O)[C@]1(C(=O)C(C)C)C3=O [HYPERIBONE J]
IC50 (A549 [1]): > 20 µg/mL
IC50 (MCF7 [2]): 17.8 µg/mL (≈ 35.7 µM)
inhibition at 20 µg/mL (A549 [3]): 49%

CC(C)=CC[C@H]1C[C@@]2(CC=C(C)C)C(=O)C(C(=O)c3ccccc3)=C(O)[C@](C)(C2=O)C1(C)C [HYPERIBONE L]
IC50 (A549 [1]): 9.2 µg/mL (≈ 20.5 µM)
IC50 (MCF7 [2]): 15 µg/mL (≈ 33.4 µM)

O=c1c(O[C@@H]2O[C@@H](CO)[C@H](O)[C@H]2O)c(-c2ccc(O)c(O)c2)oc2cc(O)cc(O)c12
Activity (A549 [3]): inactive
Activity (MCF7 [4]): inactive
